ChEMBL document CHEMBL4014332, “Multitargeted Imidazoles: Potential Therapeutic Leads for Alzheimer's and Other Neurodegenerative Diseases” (J Med Chem, 2017)

Legend:
[1] = Change in total alpha-tubulin levels in human QBI293 cells at 1 uM after 4 hrs by ELISA relative to control; details: qbi293, 4 h
Rattus norvegicus = organism: Rattus norvegicus; assay: Inhibition of 5-LOX-mediated LTB4 production in arachidonic acid-stimulated RBL1 cells at 10 uM preincubated for 2 hrs followed by A23187 induction for 15 mins by LC/MS/MS analysis relative to control
Method in brief: (§1)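 RBL-1 cells grown in RPMI/10% FBS, plated 9 × 10⁵ cells/well, held 2 h at 37 °C, then given compound for 2 h (screen at 10 μM, then concentration–response in triplicate). Stimulation was 12 μM A23187 for 15 min. Supernatants were extracted with MeOH/0.01% BHT and LTB₄ quantified by UPLC-MS/MS in negative ion mode.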

Homo sapiens = organism: Homo sapiens; assay: Induction of microtubule stabilization in human QBI293 cells assessed as increase in acetylated tubulin levels at 1 uM after 4 hrs by ELISA relative to control; type: cell-based
Method in brief: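 QBI-293 cells grown in DMEM/10% FBS at 37 °C, 5% CO2, plated 6 × 10⁵ cells/well overnight, then treated with vehicle or compound (1 and 10 μM) for 4 h. Lysis was in RIPA with protease inhibitors, 1 mM PMSF and 1 μM TSA, followed by 100000g spin for 30 min. Acetylated α-tubulin was measured by ELISA on BCA-quantified supernatant, reported as fold change vs DMSO, at least triplicate, t test.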

[2] = Inhibition of 5-LOX-mediated LTB4 production in arachidonic acid-stimulated RBL1 cells preincubated for 2 hrs followed by A23187 induction for 15 mins by LC/MS/MS analysis; details: Rattus norvegicus, RBL-1; method in brief: as §1
Cyclooxygenase = molecular target: T1, Cyclooxygenase (Rattus norvegicus, UniProt P35355+Q63921); assay: Inhibition of COX-mediated PGD2/PGE2 production in arachidonic acid-stimulated RBL1 cells preincubated for 2 hrs followed by A23187 induction for 15 mins by LC/MS/MS analysis
T1 sequence (P35355 whole entry): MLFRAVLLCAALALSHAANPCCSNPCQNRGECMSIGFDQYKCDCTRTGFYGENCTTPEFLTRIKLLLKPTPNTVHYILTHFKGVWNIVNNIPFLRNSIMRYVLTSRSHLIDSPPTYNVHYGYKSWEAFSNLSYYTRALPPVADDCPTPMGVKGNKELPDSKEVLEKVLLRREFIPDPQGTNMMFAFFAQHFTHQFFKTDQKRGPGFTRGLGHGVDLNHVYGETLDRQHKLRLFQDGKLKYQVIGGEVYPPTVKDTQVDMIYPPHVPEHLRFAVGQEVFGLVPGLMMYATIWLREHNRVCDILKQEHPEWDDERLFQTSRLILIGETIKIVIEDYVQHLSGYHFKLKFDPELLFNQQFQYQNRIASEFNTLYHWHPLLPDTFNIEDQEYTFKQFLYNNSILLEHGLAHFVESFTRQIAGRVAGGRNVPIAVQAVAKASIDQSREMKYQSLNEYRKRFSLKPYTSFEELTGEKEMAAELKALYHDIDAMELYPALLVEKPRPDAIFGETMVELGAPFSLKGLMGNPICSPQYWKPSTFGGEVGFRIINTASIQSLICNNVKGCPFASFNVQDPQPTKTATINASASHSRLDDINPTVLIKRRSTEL
T1 sequence (Q63921 whole entry): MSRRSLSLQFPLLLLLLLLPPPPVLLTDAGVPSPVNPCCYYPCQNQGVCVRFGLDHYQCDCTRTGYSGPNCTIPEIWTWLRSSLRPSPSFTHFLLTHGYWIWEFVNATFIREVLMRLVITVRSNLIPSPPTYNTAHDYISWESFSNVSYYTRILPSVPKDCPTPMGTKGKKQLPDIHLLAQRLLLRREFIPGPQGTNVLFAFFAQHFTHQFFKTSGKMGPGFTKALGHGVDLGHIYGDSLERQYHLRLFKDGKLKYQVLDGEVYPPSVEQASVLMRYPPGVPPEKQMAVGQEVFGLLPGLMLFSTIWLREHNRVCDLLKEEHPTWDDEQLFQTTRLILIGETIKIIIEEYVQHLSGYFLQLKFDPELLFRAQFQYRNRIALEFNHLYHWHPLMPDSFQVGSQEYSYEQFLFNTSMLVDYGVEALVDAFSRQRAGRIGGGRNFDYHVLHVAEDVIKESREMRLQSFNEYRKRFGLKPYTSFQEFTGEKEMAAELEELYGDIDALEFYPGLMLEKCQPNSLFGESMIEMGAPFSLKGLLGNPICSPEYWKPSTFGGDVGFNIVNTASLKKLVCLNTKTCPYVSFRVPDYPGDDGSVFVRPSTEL
Method in brief: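 RBL-1 cells in RPMI/10% FBS, 9 × 10⁵ cells/well, held 2 h, then exposed to compound for 2 h at multiple concentrations in triplicate. Stimulation was 12 μM A23187 for 15 min. Eicosanoids were extracted with MeOH/0.01% BHT, and PGD₂ plus PGE₂ measured by UPLC-MS/MS (negative ion, 351 > 315).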

SMILES | Activity [1] | inhibition (Rattus norvegicus) | also measured
Fc1ccc(-c2c(Cl)ncn2-c2ccc(Cl)cc2)cc1 | Non-Toxic | 59% | –
Cc1ncc(-c2c(F)ccc(F)c2F)n1-c1ccc(Cl)cc1 | – | 45% | FC [1]: 0.9
Fc1cccc(F)c1-c1cncn1-c1ccccc1 | Non-Toxic | < 10% | –
Fc1cccc(F)c1-c1cnc(Cl)n1-c1ccccc1Cl | Non-Toxic | 38% | –
Fc1ccc(F)c(-c2c(Cl)ncn2-c2ccc(Cl)cc2)c1 | Non-Toxic | 69% | –
Cc1nc(Cl)n(-c2ccc(Cl)cc2)c1-c1c(F)ccc(F)c1F | Non-Toxic | 58% | –
Cc1nc(Cl)c(-c2c(F)ccc(Cl)c2F)n1-c1ccc(Cl)cc1 | – | 84% | FC [1]: 0.6; fold change (FC) (Homo sapiens): 1.7
COc1ccc(F)c(-c2cnc(Cl)n2-c2ccc(Cl)cc2)c1F | – | 68% | FC [1]: 0.6
Clc1ccc(-n2c(-c3ccccc3)cnc2Cl)cc1 | – | 52% | FC [1]: 1.2
Cc1nc(Cl)c(-c2c(F)cc(F)cc2F)n1-c1ccc(Cl)nc1 | Non-Toxic | 26% | –
Cc1nc(Cl)n(-c2ccc(Cl)cc2)c1-c1c(F)cccc1F | Non-Toxic | 42% | –
C[C@H](Nc1c(-c2c(F)cc(F)cc2F)c(Cl)nc2ncnn12)C(F)(F)F | Non-Toxic | – | fold change (FC) (Homo sapiens): 2.5
Fc1cc(F)c(-c2c(Cl)ncn2-c2ccc(Cl)nc2)c(F)c1 | – | < 10% | FC [1]: 0.8
Fc1cc(F)c(-c2c(Cl)nc(Cl)n2-c2ccc(Cl)cc2)c(F)c1 | Non-Toxic | 48% | –
Fc1cc(F)c(-c2cncn2-c2ccc(Cl)cc2)c(F)c1 | Non-Toxic | 24% | –
Fc1cc(F)c(-c2cnc(Cl)n2-c2ccc(Cl)cc2)c(F)c1 | Non-Toxic | 61% | –
Fc1ccc(-c2cnc(Cl)n2-c2ccc(Cl)cc2)cc1 | Non-Toxic | 57% | –
Fc1cc(F)c(-c2c(Cl)ncn2-c2ccc(Cl)cc2)c(F)c1 | Non-Toxic | 46% | –
COc1ccc(-c2cncn2-c2ccc(Cl)cc2)cc1 | Non-Toxic | < 10% | –
Fc1cccc(F)c1-c1c(Cl)nc(Cl)n1-c1ccc(OC(F)(F)F)cc1 | Non-Toxic | 81% | –
Fc1ccc(F)c(-c2c(Cl)nc(Cl)n2-c2ccc(OC(F)(F)F)cc2)c1F | Non-Toxic | 56% | –
Cc1cc(F)c(-c2cnc(Cl)n2-c2ccc(Cl)cc2)c(F)c1 | Non-Toxic | 73% | –
Fc1cccc(F)c1-c1c(Cl)ncn1-c1ccc(OC(F)(F)F)cc1 | Non-Toxic | 78% | –
Cc1cc(F)c(-c2cncn2-c2ccc(Cl)cc2)c(F)c1 | Non-Toxic | 84% | –
COc1ccc(-c2c(Cl)ncn2-c2ccc(Cl)cc2)cc1 | Non-Toxic | < 10% | –
Fc1cccc(F)c1-c1c(Cl)ncn1-c1ccccc1Cl | Non-Toxic | 56% | –
COc1ccc(F)c(-c2cncn2-c2ccc(Cl)cc2)c1F | Non-Toxic | 78% | –

SMILES | Activity [1] | inhibition (Rattus norvegicus) | also measured
CCc1nc(Cl)c(-c2c(F)cccc2F)n1-c1ccc(Cl)cc1 | Non-Toxic | 81% | fold change (FC) (Homo sapiens): 1.8
Fc1ccc(F)c(-c2cncn2-c2ccc(OC(F)(F)F)cc2)c1F | – | 52% | FC [1]: 1.2
Fc1ccc(F)c(-c2cnc(Cl)n2-c2ccc(OC(F)(F)F)cc2)c1F | Non-Toxic | 80% | –
Fc1ccc(F)c(-c2cnc(Cl)n2-c2ccc(Cl)cc2)c1F | Non-Toxic | 24% | –
Fc1cc(Cl)ccc1-n1c(-c2c(F)cccc2F)cnc1Cl | Non-Toxic | 49% | –
Fc1cccc(F)c1-c1cncn1-c1ccccc1Cl | Non-Toxic | < 10% | –
Cc1nc(Cl)n(-c2ccc(Cl)cc2)c1-c1c(F)ccc(Cl)c1F | – | 54% | FC [1]: 0.5
Cc1ncn(-c2ccc(Cl)cc2)c1-c1c(F)cccc1F | Non-Toxic | 44% | –
Fc1ccc(Cl)c(F)c1-c1cnc(Cl)n1-c1ccc(Cl)cc1 | – | 88% | FC [1]: 0.8
Fc1cc(-n2c(-c3c(F)ccc(F)c3F)cnc2Cl)ccc1Cl | Non-Toxic | 58% | –
Clc1ccc(-n2c(Cl)nc(Cl)c2-c2ccccc2)cc1 | Non-Toxic | < 10% | –
Cc1nc(Cl)c(-c2c(F)cccc2F)n1-c1ccc(Cl)cc1 | – | 87% | FC [1]: 0.8; fold change (FC) (Homo sapiens): 2.5
Cc1nc(C)n(-c2ccc(Cl)cc2)c1-c1c(F)ccc(Cl)c1F | Non-Toxic | 51% | –
COc1ccc(-n2cncc2-c2c(F)cc(F)cc2F)cc1 | Non-Toxic | 25% | –
CC(C)Cc1ccc(C(C)C(=O)O)cc1 (stereo not drawn) [IBUPROFEN] | Non-Toxic | < 10% | –
Fc1cccc(F)c1-c1c(Cl)nc(Cl)n1-c1ccc(Cl)cc1 | Non-Toxic | 90% | –
Fc1cccc(F)c1-c1cnc(Cl)n1-c1ccc(OC(F)(F)F)cc1 | Non-Toxic | 61% | –
Clc1ccc(-n2cncc2-c2ccccc2)cc1 | Non-Toxic | 16% | –
Cc1cc(F)c(-c2c(Cl)nc(Cl)n2-c2ccc(Cl)cc2)c(F)c1 | – | 63% | FC [1]: 0.7
Fc1cccc(F)c1-c1c(Cl)nc(Cl)n1-c1ccccc1Cl | Non-Toxic | 21% | –
COc1ccc(-n2cnc(Cl)c2-c2c(F)cc(F)cc2F)cc1 | Non-Toxic | 86% | IC50 [2]: 9.7 µM; IC50 (Cyclooxygenase): 2.4 µM
Fc1ccc(F)c(-c2c(Cl)ncn2-c2ccc(OC(F)(F)F)cc2)c1F | Non-Toxic | 85% | –
Cc1ccc(F)c(-c2c(Cl)ncn2-c2ccc(Cl)cc2)c1F | – | 78% | FC [1]: 0.8
Fc1cc(Cl)ccc1-n1cnc(Cl)c1-c1c(F)cccc1F | Non-Toxic | 14% | –
COc1ccc(F)c(-c2c(Cl)ncn2-c2ccc(Cl)cc2)c1F | – | 91% | FC [1]: 0.8
Fc1cccc(F)c1-c1cncn1-c1ccc(OC(F)(F)F)cc1 | Non-Toxic | 55% | –
Cc1nc(Cl)c(-c2c(F)cc(F)cc2F)n1-c1ccc(Cl)cc1 | Non-Toxic | < 10% | –
